For this series, the system named is MS2 coat protein. The experiment in a line: apparent Kd, MS2 coat protein; higher = weaker binding; RNA-MaP array; FMN 200 µM where present. The method, boiled down: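 Stalled E. coli RNA polymerase transcribed the designs on Illumina sequencing-chip clusters. SNAP-549-labelled MS2 coat protein was titrated from 0.7 or 1.5 nM, doubling to 3 µM, without and then with constant ligand, in 100 mM Tris-HCl pH 7.5, 80 mM KCl, 4 mM MgCl2, BSA, DTT, yeast tRNA and Tween-20. Per-cluster binding curves were fitted to green signal normalised to red-channel RNA signal and control-cluster median Fmax. The apparent Kd is the median of the filtered fits.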

Where [1] appears, read: designed as: OFF switch for flavin mononucleotide, no ligand.
[2] abbreviates: ligand present: flavin mononucleotide, designed as: OFF switch for flavin mononucleotide.
The mark [3] stands for this setting: designed as: ON switch for flavin mononucleotide, no ligand.
The mark [4] stands for this setting: ligand present: flavin mononucleotide, designed as: ON switch for flavin mononucleotide.

The apparent Kd is a dissociation constant that holds for the conditions of the assay. For “AACUCGUCAGGAUAUGCGCACAGAUAAUACGCUUCGCAAUUGCAGAAGGGACAUGAGGAUCACCCAUGUAAAUA”, the “apparent Kd” value reads like this: under setting [1], 30.6 nM; under setting [2], 27 nM.

Take “AAAUAGAAUGAGGAUAUCGUACUGGAUAUAGUGCGAGAAGGCAUUACAUGAGGAUCACCCAUGUUUUGUUGGGA”: the “apparent Kd” value worked out at 25.6 nM under setting [1] and 76.6 nM under setting [2].

“AGUAACAGAGGAUAUACUAUUUUAUGUGUUUAUUAUUUUGAACAUGAGGAUCACCCAUGUAGAAGGCUGAAUAA”: the “apparent Kd” value under setting [1] stood at 27 nM and the “apparent Kd” value under setting [2] worked out at 30.1 nM.

As for “GCAUGACAAAGUCAUGCAUAACGAACAUGAGGAUCACCCAUGUAGGAUAUGCUACUCAAAGAGUAGCAGAAGGACAUGUGCCUU”, the “apparent Kd” value turned out to be 34.2 nM under setting [1] and 263 nM under setting [2].

As for “ACCGUAUGAACAUGAGGAUCACCCAUGUAACCGAUAACGAAUGAGGAUAUCGAUAGCAAAGCUAUCGAGAAGGCAUGGGACGGU”, the “apparent Kd” value under setting [3] amounted to 224 nM and the “apparent Kd” value under setting [4] is 43.9 nM.

Regarding “UUUUUAUUUGCAGGAUAUUGUAUUUUAUUACUUCAAGAAGGGCAUUACAUGAGGAUCACCCAUGUCUUCCUAUGGUUAACUAGU”, the “apparent Kd” value runs as follows: under setting [1], 12.3 nM; under setting [2], 12 nM.

On to “CUAUACAUAUCAGGAUAUCAUCGAGUGGAUUAACACAGUGAUUACAUGAGGAUCACCCAUGUGCUUGAGAAGGGAUUACUAUUU”, for which the “apparent Kd” value runs as follows: under setting [1], 14.6 nM; under setting [2], 12.9 nM.

In the case of “CCAUGCGGAUGAGGAUAUUCAUCCAUGAGGAUAGAAGAAGGCAUACAUGAGGAUCACCCAUGUAUACACAUGAGGAUCCCUUAC”, the “apparent Kd” value under setting [1] was 128 nM and the “apparent Kd” value under setting [2] was 178 nM.

Consider “UUGGACGUCGUAGGAUAUGUAGGCUAUUCCUACAUGAGGAUCACCCAUGUUGACAUGGAAGAAGGACAGAAGGACGAUGUCCAU”, for which the “apparent Kd” value was determined as 30.4 nM under setting [3] and 3.85 nM under setting [4].

Regarding “AAAUUUAACGAAGGAUAUACUAACAUGAGGAUCACCCAUGUGUGUUUCGUGUUACUGAAAUUCGGGUAGAAGGUCGUAUACAUA”, the “apparent Kd” value reads like this: under setting [1], 80.4 nM; under setting [2], 33.7 nM.

For the sequence “AAGUAGAUCCGAGGAUAUACAUAGCGGAAACGCAACAUGAGGAUCACCCAUGUAGAAGGCGGAUCUACAGGUACUAAAGUACCA”, the “apparent Kd” value was determined as 7.77 nM under setting [1] and 13.5 nM under setting [2].

As for “CGCUAUGAUGGGUUUAAUGGAGCAUAGGAUAUGCUUGUACAUGAGGAUCACCCAUGUUAUAUUGUGCAGAAGGGUGCAUUUGCG”, the “apparent Kd” value reads like this: under setting [3], 433 nM; under setting [4], 157 nM.

On to “UUUUUUGUUGUGAGGAUAUCGUAUUUUUUUUGUUACGAGAAGGCACAUGAGGAUCACCCAUGUUUCUUGAUGUU”, for which the “apparent Kd” value reads like this: under setting [1], 13.6 nM; under setting [2], 28.6 nM.

In the case of “GUUAUACAUGAGGAUCACCCAUGUCAAUGUAGUCGAGGAUAUGGGUAGCUAUGAGGCGUACUAGAAGGCGAGGAGU”, the “apparent Kd” value reads like this: under setting [3], 77.8 nM; under setting [4], 160 nM.

Regarding “ACAUGAUCAGGAUAUACAUGAGGAUCACCCAUGUAUUUCAAAAAGGGACUUUCUUAAUGUAGAAGGGAUCUUGU”, the “apparent Kd” value by setting is: under setting [1], 14.7 nM; under setting [2], 33.8 nM.

Consider “CUUAGUUUGUAGAAGGGUGACAUGAGGAUCACCCAUGUGCGUCUCCUGAAAGACCAGGGUACGCCACAGGAUAUACAAAGUAAG”, for which the “apparent Kd” value by setting is: under setting [3], 42.7 nM; under setting [4], 47.7 nM.

Take “UUUUUACAUGAGGAUCACCCAUGUCAGGAUAUCGUUAUAUUUUAUUAUUUUAUUUUUUCGAGAAGGGACUAUUA”: the “apparent Kd” value under setting [1] was determined as 90.3 nM and the “apparent Kd” value under setting [2] was determined as 58.6 nM.

“AGUACCAUGUAGAAGGGAUAUCUGAUUCAGAUAUCAGGAUAUACAUGAGGAUCACCCAUGUAAAUGUACUGCACGAAAGUGCAA”: the “apparent Kd” value reads like this: under setting [1], 18 nM; under setting [2], 37.9 nM.

As for “ACUGUGCAUUAGAAGGGUGCGCGGCAAUCGCGCACAGGAUAUGAUGACAUGAGGAUCACCCAUGUCUGUGUCACCUGGGUGUCG”, the “apparent Kd” value was 13.3 nM under setting [1] and 83.8 nM under setting [2].

Consider “GGAUAGGACAGAGGAUAUACGUGCUAGAGAGACUAGCAAAAUUUCCUCACAUGAGGAUCACCCAUGUAGAAGGCUGUCCUAUCG”, for which the “apparent Kd” value runs as follows: under setting [1], 16.3 nM; under setting [2], 432 nM.

Regarding “UAAUAAAGUGUGAGGAUAUGCUGGUCCUUAGAUCAGCAGAAGGCACAUGAGGAUCACCCAUGUAAUAUAUAAAU”, the “apparent Kd” value stood at 40 nM under setting [1] and 281 nM under setting [2].

For “UGUUGUAUUACAGGAUAUCUAUGAUUUAUAUUUAGAGAAGGGUAUUCACAUGAGGAUCACCCAUGUAUAUACGAGGAAGUUGUG”, the “apparent Kd” value turned out to be 48.7 nM under setting [3] and 55.9 nM under setting [4].

Take “AAUGGGCAGCAGAAGGCAUGUCAAUGGACAUGAGGAUCACCCAUGUAGUAUAGCCGAAAGGCACAUGAGGAUAUGCUGCCCUAA”: the “apparent Kd” value is 47.2 nM under setting [3] and 6.74 nM under setting [4].

In the case of “CUUCAGUCACAGGAUAUGCUCAUCUAAUGAUGAGCAGAAGGGUGAACAUGAGGAUCACCCAUGUUUACGGUGGU”, the “apparent Kd” value reads like this: under setting [1], 621 nM; under setting [2], 487 nM.

As to “GUGGCUAGUACAGGAUAUUAGUGCGUGUAGUAUUGAGAAGGGUACAUGAGGAUCACCCAUGUGAUCAAUCACUGUUAAGGUCGC”, the “apparent Kd” value under setting [1] came out at 252 nM and the “apparent Kd” value under setting [2] came out at 177 nM.

In the case of “GAGUAGGGAGGAUAUACGUGCUCAAUCCCGGAAAGCGGGAAACAUGAGGAUCACCCAUGUAGAAGGCCCAUAAA”, the “apparent Kd” value is 82.1 nM under setting [1] and 46.4 nM under setting [2].

Take “UAUGGUUAAGUCAGGAUAUGCUCGUAGAAGUCUAUGCAGAAGGGACAUGAGGAUCACCCAUGUAUGGUCGUGUU”: the “apparent Kd” value reads like this: under setting [1], 94.3 nM; under setting [2], 177 nM.

Take “CGAGCUGCUGUGAGGAUAUGCCUGUGGGUGCGUGGGUAGAAGGCACAUGAGGAUCACCCAUGUCCUGCAGCUCG”: the “apparent Kd” value by setting is: under setting [1], 856 nM; under setting [2], 412 nM.

As for “CGGACCGGCUCAGGAUAUGGGUGCUCAAAAGACAUGAGGAUCACCCAUGUCUCAAGCUGUGCACAUCAGAAGGGAGCUUCGGGU”, the “apparent Kd” value reads like this: under setting [3], 13.3 nM; under setting [4], 16.3 nM.

For the sequence “ACAUGAUCAGGAUAUACAUGAGGAUCACCCAUGUUUAUCAAAAAAAGGCUUUCAUCAUGUAGAAGGGAUCUUGU”, the “apparent Kd” value under setting [1] came to 20.4 nM and the “apparent Kd” value under setting [2] amounted to 65.7 nM.

With “UUAUAUAAGGUGUAGCUAGACAUGCAAGAAGGGUGAAGAACAUGAGGAUCACCCAUGUAGACGGUACAGGAUAUUGAUUGACGA”, the “apparent Kd” value is 340 nM under setting [3] and 166 nM under setting [4].

Regarding “UGUCGGAGCAGAGGAUAUUACAUGAGGAUCACCCAUGUAUGAACCAAUAGCUGGAAACAGCAAUGUAAGAAGGCUGCUCCAACA”, the “apparent Kd” value by setting is: under setting [1], 12.3 nM; under setting [2], 149 nM.

As to “UUAUGGUUCAAGAAGGAUGUAUUUGACUUAUACAUAGGAUAUUGUUAAAUUGAUAAUUAAUGUAACAUGAGGAUCACCCAUGUA”, the “apparent Kd” value under setting [3] came to 8.1 nM and the “apparent Kd” value under setting [4] was determined as 7.39 nM.

As to “CAGUCUACAGGAUAUACAUGAGGAUCACCCAUGUGUAUUCACUUUCAGUAGUCUUUAUGUAGAAGGGUAGACUG”, the “apparent Kd” value came out at 15.9 nM under setting [1] and 26.7 nM under setting [2].

For “AAAAAACAUGAGGAUCACCCAUGUCAAAAGACAUGAGGAUAUGUACAGACUUCGGUCUGUACAGAAGGCAUGUAAA”, the “apparent Kd” value is, setting by setting: under setting [3], 321 nM; under setting [4], 30.8 nM.

For “GUUUUGAUAGGAUAUACAUGAGGAUCACCCAUGUCCCACCCGUUACCUCUGACCCUAUGUAGAAGGAUCGUUUG”, the “apparent Kd” value by setting is: under setting [1], 34.3 nM; under setting [2], 26.4 nM.

As for “AUUAACUACAUAGGAUAUUGAUACAUGAGGAUCACCCAUGUCACCCAUGUUUAUUUAUCAAUUGACAAGAAGGAUGUGGUUACA”, the “apparent Kd” value under setting [3] was found to be 69.8 nM and the “apparent Kd” value under setting [4] was 46.5 nM.

As for “GCACGGUAAGUGAGGAUAUACCUCUGGAUACAGAGGUAGAAGGCACAUGAGGAUCACCCAUGUCUAAGCCGUGC”, the “apparent Kd” value reads like this: under setting [1], 17.1 nM; under setting [2], 24.1 nM.

Regarding “AAAACAGUGUAGGAUAUGGCUGGGCUGAAAAUGCUAGAAGGACACACAUGAGGAUCACCCAUGUGACUUCGUGC”, the “apparent Kd” value amounted to 13.8 nM under setting [1] and 15.5 nM under setting [2].

In the case of “GUAUGAGCGAUAGGAUAUACUGAGAUUGAAUGGGUAGAAGGAUCACUUGUGUGGAAGACAUGAGGAUCACCCAUGUUACGGGCC”, the “apparent Kd” value was determined as 20.7 nM under setting [3] and 62.6 nM under setting [4].

On to “AUCGUGCAGCUUUGCUGUACGCGUACAUGAGGAUCACCCAUGUAGGAUAUGGUACGCUUUGCGUGCUAGAAGGAUAUGGAGAGG”, for which the “apparent Kd” value runs as follows: under setting [1], 16.9 nM; under setting [2], 21.1 nM.

Turning to “AUGGUACAUGAGGAUCACCCAUGUUAGGAUAUCGCGUGAUCUAAAACUAAGAGACACACGAGAAGGGACGACAU”, the “apparent Kd” value is, setting by setting: under setting [1], 176 nM; under setting [2], 104 nM.

Consider “GCCAGGAUGUGAGGAUAUGCUGAGGAUAACUCAGCAGAAGGCACAUGAGGAUCACCCAUGUAAACUUAUCAUAAAUACCCUGGC”, for which the “apparent Kd” value came out at 14.3 nM under setting [1] and 21.2 nM under setting [2].

Turning to “GGUGGACAUGAGGAUCACCCAUGUGAGGAUAUCGGCCGGCUAGUGGUGGCUGGCUUCUCGAGAAGGCGCAUAGU”, the “apparent Kd” value was 61.8 nM under setting [1] and 99.7 nM under setting [2].

Turning to “GUGGUCAGACAUGAGGAUCACCCAUGUGGAAUAAAUAAGGAAAAGGAUAUCGAAUAUAGGAUAUACGAGAAGGUUUGGUUGGUG”, the “apparent Kd” value is, setting by setting: under setting [3], 96.5 nM; under setting [4], 98.8 nM.

With “CGUCGAUACCAGAAGGACAUGAGGAUCACCCAUGUAGGAUAUGGGUGACCGGGAUGGUGGACACGGUGCCCGGGCACAUGCGAC”, the “apparent Kd” value is, setting by setting: under setting [3], 81.8 nM; under setting [4], 14.9 nM.

Regarding “GGAUGACAAAGUCAUCCUUAACGAACAUGAGGAUCACCCAUGUAGGAUAUGCUUCUCAAAGAGAAGCAGAAGGACAUGUGCCUU”, the “apparent Kd” value stood at 33.3 nM under setting [1] and 256 nM under setting [2].

For “UAAGUUGUGGUAGGAUAUACUUUAAAUUUCUCUAUCCAUACAUGAGGAUCACCCAUGUUUACAUUGUAGAAGGACCUUUUUGUU”, the “apparent Kd” value under setting [1] stood at 24.2 nM and the “apparent Kd” value under setting [2] turned out to be 21.1 nM.

The values above are taken from the EternaBench riboswitch data.
